Experimental data pooled from the literature.
Compare with care: the assays were run in different laboratories.
CASP7: Caspase-7 (CASP7, Homo sapiens, UniProt P55210)
glgA: glgA (Escherichia coli, UniProt P0A6U8)

SMILES | target | test | test system | conditions | quantity | value
CN(C)C(=O)COC(=O)Cc1ccc(OC(=O)c2ccc(NC(=N)N)cc2)cc1 | CASP7 | enzyme activity, inhibitor | – | 10 µM | inhibition | 0%
Nc1ncnc2c1ncn2[C@@H]1O[C@H](COP(=O)(O)OP(=O)(O)O[C@H]2O[C@H](CO)[C@@H](O)[C@H](O)[C@H]2O)[C@@H](O)[C@H]1O | glgA | enzyme activity, substrate | – | – | Km | 420 µM
CSCC[C@H](NC(=O)[C@@H](NC(=O)[C@@H](N)Cc1ccc(O)cc1)C(C)C)C(=O)NCC(=O)N[C@@H](Cc1c[nH]cn1)C(=O)O | Melanocyte-stimulating hormone receptor (Mc1r, Mus musculus, UniProt Q01727) | cAMP, agonist | HEK293 | – | Emax | 60%
CCN(CC)CCCC[C@H](NC(=O)[C@H](CC(C)C)NC(=O)[C@H](C)NC(=O)[C@H](Cc1ccccc1)NC(=O)c1ccc(C(C)(C)C)cc1)C(=O)N[C@@H](CO)C(=O)OC | CREB-binding protein (CREBBP, Homo sapiens, UniProt Q92793) | thermal stability, DSF | – | 25 µM | ΔTm | 0.35 °C
CC(=O)N[C@@H](CC(=O)O)C(=O)N[C@@H](CC(N)=O)C(=O)N[C@@H](CC(C)C)C(=O)N[C@H](C=O)CC(=O)O | CASP7 | enzyme activity, inhibitor | – | 50 nM | inhibition | 43%
COc1ncccc1-c1cnn2ccc(N3CCN(C(=O)OC(C)C)CC3)nc12 | Mitogen-activated protein kinase kinase kinase 15 (MAP3K15, Homo sapiens, UniProt Q6ZN16) | binding, competition with immobilised ligand | – | 1 µM | remaining binding | 86%
Cc1nn(C)cc1-c1nc2c(N3CCN(Cc4ccc(Cl)cc4)CC3)c(Cl)cnc2[nH]1 | Dual specificity testis-specific protein kinase 1 (TESK1, Homo sapiens, UniProt Q15569) | binding, competition with immobilised ligand | – | 1 µM | remaining binding | 87%
OC[C@H]1NC[C@@H](O)[C@@H]1O | glgA | enzyme activity, inhibitor | – | 500 µM | activity vs control | 72%
O=C(Nc1cccnn1)N1CCN([C@@H]2CCOc3cc(C(F)(F)F)ccc32)CC1 | Alpha-2B adrenergic receptor (ADRA2B, Homo sapiens, UniProt P18089) | ligand displacement | – | 20 µM | inhibition | 45%
Nc1ncc(-c2nc(N3CCOCC3)nc(N3CCOCC3)n2)c(C(F)F)n1 | 5-hydroxytryptamine receptor 1B (Htr1b, Rattus norvegicus, UniProt P28564) | cell-free assay, radioligand | – | 10 µM | remaining signal | 115%
N=C(N)c1ccc2cc(OC(=O)c3ccc(N=C(N)N)cc3)ccc2c1 | Ubiquitin carboxyl-terminal hydrolase isozyme L3 (UCHL3, Homo sapiens, UniProt P15374) | enzyme activity, inhibitor | – | 10 µM | inhibition | 6%
C=CC(=O)N1CCC[C@@H](n2nc(-c3ccc(Oc4ccccc4)cc3)c3c(N)ncnc32)C1 | Dual specificity tyrosine-phosphorylation-regulated kinase 1B (DYRK1B, Homo sapiens, UniProt Q9Y463) | cell-free assay | – | 0.1 µM | remaining signal | 195%
C#Cc1n[nH]c2c(-c3cn(C(C)c4ccccn4)c(=O)[nH]c3=O)cc(F)cc12 (stereo not shown) | Phosphatidylinositol 4,5-bisphosphate 3-kinase catalytic subunit gamma isoform (PIK3CG, Homo sapiens, UniProt P48736) | enzyme activity, inhibitor | – | 1 µM | inhibition | 14.7%
